In ChEMBL document CHEMBL4014335, “Activation of Phenyl 4-(2-Oxo-3-alkylimidazolidin-1-yl)benzenesulfonates Prodrugs by CYP1A1 as New Antimitotics Targeting Breast Cancer Cells” (J Med Chem, 2017):

Experiments:
HT-29 = experiment: Antiproliferative activity against human HT-29 cells after 48 hrs by SRB assay; format: functional, cell-based; conditions: HT-29, 48 h
In short: (§1)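 SRB assay run as in the NCI screen with slight modifications. Seeding: HT-29 5.0 x 10^3, M21 3.5 x 10^3, MCF7 7.5 x 10^3 cells; cells preincubated 24 h. Drug in DMSO added at 0.75 to 1.0 x 10^5 nM for 48 h. TCA fixation, sulforhodamine B staining, absorbance 530-565 nm. At least two experiments in triplicate; runs accepted only when relative SD < 10%.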

M21 = experiment: Antiproliferative activity against human M21 cells after 48 hrs by SRB assay; format: functional, cell-based; conditions: M21, 48 h; in short: as §1
MCF7 = experiment: Antiproliferative activity against human MCF7 cells after 48 hrs by SRB assay; format: functional, cell-based; conditions: MCF7, 48 h; in short: as §1
[1] = Selectivity ratio of IC50 for human HT-29 cells to IC50 for human MCF7 cells; format: functional
In short: (§2)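 Ratio is IC50 in reference line over IC50 in sensitive line. […] Cells in DMEM with 5% calf serum at 37 °C. At least two experiments, triplicate cultures; assay accepted when relative SD < 10%.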

[2] = Selectivity ratio of IC50 for human M21 cells to IC50 for human MCF7 cells; format: functional; in short: as §2

SMILES | IC50 (HT-29) | IC50 (M21) | IC50 (MCF7) | Ratio IC50 [1] | Ratio IC50 [2]
CCCCN1CCN(c2ccc(S(=O)(=O)Oc3cccc(I)c3)cc2)C1=O | 9.6 µM | 23 µM | 0.058 µM | 170 | 400
CCCN1CCN(c2ccc(S(=O)(=O)Oc3ccccc3OC)cc2)C1=O | > 100 µM | > 100 µM | 13 µM | >7.7 | >7.7
CCCCN1CCN(c2ccc(S(=O)(=O)Oc3ccccc3)cc2)C1=O | > 100 µM | > 100 µM | 8.8 µM | >11 | >11
CCCN1CCN(c2ccc(S(=O)(=O)Oc3cccc(C)c3)cc2)C1=O | 65 µM | 28 µM | 86 µM | 0.8 | 0.3
COc1ccc(OS(=O)(=O)c2ccc(N3CCN(C)C3=O)cc2)cc1OC | 12 µM | 8.5 µM | 12 µM | 1 | 0.72
CCN1CCN(c2ccc(S(=O)(=O)Oc3cc(OC)c(OC)c(OC)c3)cc2)C1=O | 0.64 µM | 0.87 µM | 0.7 µM | 0.9 | 1.2
Cc1ccc(OS(=O)(=O)c2ccc(N3CCN(C)C3=O)cc2)cc1 | > 100 µM | > 100 µM | > 100 µM | – | –
CCN1CCN(c2ccc(S(=O)(=O)Oc3ccccc3OC)cc2)C1=O | > 100 µM | > 100 µM | > 100 µM | – | –
CCCN1CCN(c2ccc(S(=O)(=O)Oc3cc(OC)cc(OC)c3)cc2)C1=O | 16 µM | 33 µM | 0.27 µM | 59 | 120
CN1CCN(c2ccc(S(=O)(=O)Oc3cccc([N+](=O)[O-])c3)cc2)C1=O | 26 µM | 23 µM | > 100 µM | – | –
COc1cc(OS(=O)(=O)c2ccc(N3CCN(C)C3=O)cc2)cc(OC)c1OC | 0.062 µM | 0.054 µM | 0.12 µM | 0.5 | 0.5
CCCN1CCN(c2ccc(S(=O)(=O)Oc3cccc(OC)c3)cc2)C1=O | 25 µM | 10 µM | 6.3 µM | 4 | 1.6
CCCN1CCN(c2ccc(S(=O)(=O)Oc3cccc([N+](=O)[O-])c3)cc2)C1=O | > 100 µM | 38 µM | 19 µM | >5.3 | 2
COc1cccc(OS(=O)(=O)c2ccc(N3CCN(C)C3=O)cc2)c1 | 2.5 µM | 1.6 µM | 3 µM | 0.8 | 0.6
CCN1CCN(c2ccc(S(=O)(=O)Oc3cc(OC)cc(OC)c3)cc2)C1=O | 4.3 µM | 4.2 µM | 3.5 µM | 1.2 | 1.2
CCCN1CCN(c2ccc(S(=O)(=O)Oc3cc(Cl)c(Cl)cc3Cl)cc2)C1=O | 19 µM | 15 µM | 13 µM | 1.5 | 1.2
CCCN1CCN(c2ccc(S(=O)(=O)Oc3ccc(C)cc3C)cc2)C1=O | 26 µM | 9.7 µM | 1.5 µM | 17 | 6.5
CCCN1CCN(c2ccc(S(=O)(=O)Oc3cccc(Cl)c3)cc2)C1=O | 13 µM | 8.6 µM | 0.38 µM | 34 | 23
CCN1CCN(c2ccc(S(=O)(=O)Oc3ccc(OC)cc3)cc2)C1=O | 60 µM | 26 µM | > 100 µM | – | –
CN1CCN(c2ccc(S(=O)(=O)Oc3cccc(F)c3)cc2)C1=O | > 100 µM | 5.8 µM | > 100 µM | – | –
CCCCN1CCN(c2ccc(S(=O)(=O)Oc3cccc(Cl)c3)cc2)C1=O | 21 µM | 90 µM | 0.11 µM | 190 | 820
CN1CCN(c2ccc(S(=O)(=O)Oc3cccc(Br)c3)cc2)C1=O | 1.3 µM | 1.3 µM | 1.5 µM | 0.8 | 0.9
CN1CCN(c2ccc(S(=O)(=O)Oc3ccc(F)cc3)cc2)C1=O | > 100 µM | > 100 µM | > 100 µM | – | –
CCCN1CCN(c2ccc(S(=O)(=O)Oc3c(Cl)cc(Cl)cc3Cl)cc2)C1=O | 56 µM | 56 µM | > 100 µM | – | –
CCN1CCN(c2ccc(S(=O)(=O)Oc3cccc(F)c3)cc2)C1=O | > 100 µM | 11 µM | > 100 µM | – | –
